This note sets out measurements from ChEMBL document CHEMBL3997773, “Synthesis of C-4-Substituted Steviol Derivatives and Their Inhibitory Effects against Hepatitis B Virus” (J Nat Prod, 2016).

pIC50: −log10 of the molar value. Calls of active or inactive are those of the source. The calls are words filed in the database; no cut-off is given here.

Data set [1] has as its system Hepatitis B virus subtype adw2. Kind of data set: Antiviral activity against Hepatitis B virus subtype adw2 infected in human HuH7 cells assessed as reduction in precore/pregenomic RNA level at 2.5 to 10 ug/ml after 2 days by northern blot method. The class given is functional, cell-based. Put shortly: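 After pHBV1.2 transfection of Huh7 cells for 2 days, cells were treated at 2.5, 5 or 10 μg/mL for 2 more days. Total RNA was Northern-blotted with an HBV whole-genome DNA probe. GAPDH served as loading control and β-gal marked transfection efficiency. Bands from three experiments were quantified by densitometry and normalized to GAPDH.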

Data set [2] in a line: Antiviral activity against Hepatitis B virus subtype adw2 infected in human HuH7 cells assessed as effect on HBx level at 2.5 ug/ml after 2 days by immunoblot method relative to control. The class given is functional. Put shortly:
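Huh7 cells were transfected with pHBV1.2 (1.2-fold HBV adw2 genome) for 2 days, then exposed to 2.5, 5 or 10 μg/mL for another 2 days. Whole-cell protein was extracted with protease inhibitors. SHBs, HBcAg and HBx were detected by immunoblot, with α-tubulin for comparison.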
(In general: A western blot detects proteins with antibodies after separation by electrophoresis.)

The next data set has as its system Hepatitis B virus. Description: Decrease in HBV X promoter activity infected in human HuH7 cells cotransfected with pHBV1.2 at 10 ug/ml after 24 hrs by luciferase reporter gene assay. The class given is cell-based. Put shortly:
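Huh7 cells were seeded for 24 h, then cotransfected with pHBV1.2, pRLSV40 and a pGL4.17-based Core (nt 1636-1851), S (nt 3114-220), PreS (nt 2438-2855) or X (nt 1071-1357) promoter-luciferase construct for 24 h. Cells were then treated at 10 μg/mL for 24 h and lysates were assayed for luciferase. Mean ± SD, n = 3.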
(In general: Reporter assays use an easily measured gene product as a stand-in for the process of interest.)

The nature of data set [3]: Decrease in NF-kB (unknown origin) promoter activity expressed in human HuH7 cells cotransfected with pHBV1.2 at 10 ug/ml after 24 hrs by luciferase reporter gene assay. The class given is cell-based. Put shortly:
(§1)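 Huh7 cells were seeded for 24 h, then cotransfected with pHBV1.2, pRLSV40 and pAP1-Luc or pNF-κB-Luc responsive-element reporter for 24 h. Cells were treated at 10 μg/mL for 24 h and lysates were assayed for luciferase. Mean ± SD, n = 3, compared with untreated cells.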

Data set [4] is described as follows: Decrease in AP-1 (unknown origin) promoter activity expressed in human HuH7 cells cotransfected with pHBV1.2 at 10 ug/ml after 24 hrs by luciferase reporter gene assay. Format: cell-based. Put shortly: as §1
Data set [5] can be described thus: Effect on ISRE (unknown origin) promoter activity expressed in human HuH7 cells cotransfected with pHBV1.2 at 10 ug/ml after 24 hrs by luciferase reporter gene assay. Format: cell-based. Put shortly: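 Huh7 seeded in 24-well plates for 24 h. They were cotransfected with pHBV1.2 plus a luciferase reporter carrying the AP-2 (pAP2-Luc) or ISRE (pISRE-Luc) element, at 1 μg/well, and pRLSV40, in serum-free DMEM for 24 h. After a PBS wash, cells were placed in DMEM with 2% FBS and treated with 10 μg/mL. Luciferase was read from lysates; mean ± SD, n = 3.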

Data set [6] concerns Huh-7. Kind of data set: Decrease in IKKalpha protein expression in human HuH7 cells transfected with pHBV1.2 at 5 ug/ml after 2 days by immunoblot method relative to control. The class given is functional. Put shortly: (§2)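 Huh7 cells were transfected with pHBV1.2 for 2 days, then treated at 2.5, 5 or 10 μg/mL for another 2 days. Whole-cell protein was extracted with protease inhibitors. NF-κB p65/p50, phospho-p65, IKKα/β and IκBα/phospho-IκBα were detected by immunoblot. Blots are representative of three experiments.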

For data set [7], the system named is Huh-7. Description: Decrease in IKKalpha protein expression in human HuH7 cells transfected with pHBV1.2 at 10 ug/ml after 2 days by immunoblot method relative to control. The class given is functional. Put shortly: as §2
Data set [8] has as its system Huh-7. Description: Decrease in IKKbeta protein expression in human HuH7 cells transfected with pHBV1.2 at 5 ug/ml after 2 days by immunoblot method relative to control. Format: functional. Put shortly:
as §2

The target in data set [9] is Transcription factor p65 (Homo sapiens) (UniProt Q04206). Description: Decrease in NF-kB p65 phosphorylation in human HuH7 cells transfected with pHBV1.2 at 5 ug/ml after 2 days by immunoblot method relative to control. Format: cell-based. Put shortly:
as §2

Data set [10] has as its target T1, NF-kappa-B inhibitor alpha (Homo sapiens) (UniProt P25963).
T1 sequence (whole entry): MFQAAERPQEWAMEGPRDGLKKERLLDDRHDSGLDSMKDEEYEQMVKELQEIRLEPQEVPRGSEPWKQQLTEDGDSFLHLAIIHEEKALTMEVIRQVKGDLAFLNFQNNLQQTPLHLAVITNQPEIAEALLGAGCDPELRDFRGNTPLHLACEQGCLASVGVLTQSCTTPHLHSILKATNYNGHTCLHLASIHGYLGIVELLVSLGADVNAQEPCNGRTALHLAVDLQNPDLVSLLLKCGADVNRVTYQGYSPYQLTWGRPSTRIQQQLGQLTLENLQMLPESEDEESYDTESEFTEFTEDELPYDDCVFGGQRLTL
Kind of data set: Decrease in IKBalpha phosphorylation in human HuH7 cells transfected with pHBV1.2 at 5 ug/ml after 2 days by immunoblot method relative to control. Format: cell-based. Put shortly: as §2

The target of data set [11] is T1, NF-kappa-B inhibitor alpha (Homo sapiens). Kind of data set: Decrease in IKBalpha phosphorylation in human HuH7 cells transfected with pHBV1.2 at 10 ug/ml after 2 days by immunoblot method relative to control. The class given is cell-based. Put shortly: as §2
Data set [12] deals with Huh-7. Kind of data set: Decrease in IKBalpha protein expression in human HuH7 cells transfected with pHBV1.2 at 5 ug/ml after 2 days by immunoblot method relative to control. Format: functional. Put shortly:
as §2

For data set [13], the system named is Huh-7. Description: Decrease in IKBalpha protein expression in human HuH7 cells transfected with pHBV1.2 after 2 days by immunoblot method. Format: functional, cell-based. Put shortly:
as §2

The species named for the next data set is Homo sapiens. Kind of data set: Decrease in SAPK/JNK phosphorylation in human HuH7 cells transfected with pHBV1.2 at 2.5 to 10 ug/ml after 2 days by immunoblot method.
Data set [14] deals with Huh-7. Kind of data set: Decrease in SAPK/JNK protein expression in human HuH7 cells transfected with pHBV1.2 at 2.5 to 10 ug/ml after 2 days by immunoblot method.
A short description of data set [15]: Antiviral activity against Hepatitis B virus subtype adw2 infected in human HepG2.2.15 cells assessed as inhibition of HBeAg secretion by EIA.
Data set [16] concerns Huh-7. Description: Effect on p38 MAPK protein expression in human HuH7 cells transfected with pHBV1.2 at 2.5 ug/ml after 2 days by immunoblot method relative to control.
For data set [17], the system named is Huh-7. Kind of data set: Decrease in p38 MAPK protein expression in human HuH7 cells transfected with pHBV1.2 at 5 ug/ml after 2 days by immunoblot method relative to control.
Data set [18] concerns Huh-7. Description: Decrease in p38 MAPK protein expression in human HuH7 cells transfected with pHBV1.2 at 10 ug/ml after 2 days by immunoblot method relative to control.
Data set [19] can be described thus: Selectivity index, ratio of TC50 for human HepG2.2.15 cells to IC50 for Hepatitis B virus subtype adw2 infected in human HuH7 cells assessed as inhibition of viral DNA replication.

Chain of Transcription factor p65 (Homo sapiens) (Q04206 whole entry): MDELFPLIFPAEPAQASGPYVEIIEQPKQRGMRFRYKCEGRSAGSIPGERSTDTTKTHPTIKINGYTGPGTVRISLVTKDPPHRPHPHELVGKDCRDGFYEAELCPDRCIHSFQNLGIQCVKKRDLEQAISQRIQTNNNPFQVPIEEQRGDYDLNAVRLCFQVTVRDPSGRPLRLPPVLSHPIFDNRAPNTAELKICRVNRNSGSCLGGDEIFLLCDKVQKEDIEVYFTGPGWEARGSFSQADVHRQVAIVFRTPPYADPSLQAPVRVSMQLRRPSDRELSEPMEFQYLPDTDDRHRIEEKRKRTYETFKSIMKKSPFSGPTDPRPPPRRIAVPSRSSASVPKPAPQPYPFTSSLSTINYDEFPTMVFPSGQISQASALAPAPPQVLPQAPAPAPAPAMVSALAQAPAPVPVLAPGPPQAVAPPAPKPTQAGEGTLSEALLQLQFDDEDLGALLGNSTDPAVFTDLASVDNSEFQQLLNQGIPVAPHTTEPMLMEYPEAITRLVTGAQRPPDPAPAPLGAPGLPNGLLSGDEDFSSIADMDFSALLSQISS

Broadly, the pIC50 is the negative decadic logarithm of the IC50, by convention in mol/L. With `C=C1C[C@@]23CC[C@H]4[C@@](C)(CCC[C@@]4(C)NC(=O)NCCCC)[C@@H]2CC[C@]1(O)C3`, the result (in data set [1]; in the data set on Hepatitis B virus; in data set [3]; in data set [4]; in the data set listed under Homo sapiens; in the data set with Huh-7 [14]) was Active. The “fold change (FC)” value is 1.12 in data set [2]; 1.01 in the data set with Huh-7 [6]; 0.46 in the data set on Huh-7 [7]; 0.97 with Huh-7 [8]; 0.88 in data set [9]; 0.94 in data set [10]. Besides, the fold change (FC) worked out at 0.25 in data set [11]; 0.94 in the data set on Huh-7 [12]; 1.01 with Huh-7 [16]; 0.98 with Huh-7 [17]; 0.33 in the data set on Huh-7 [18]. Also, the outcome in [5] was inactive. Further, the Activity result in the data set on Huh-7 [13] is “Dose-dependent effect”. In addition, the pIC50 in data set [15] is 4.69. In addition, in data set [19], the selectivity ratio was 57.7.
